# Reference: ChEMBL document CHEMBL1255475, “Mutant prevention concentrations of four carbapenems against gram-negative rods” (2010)
# Assays:
# Assay type in all cases: functional
# Escherichia coli [1] = assay: Antibacterial activity against beta-lactamase-positive ESBL-negative Escherichia coli E412 assessed as mutant prevention concentration after overnight incubation
# In short: (§1)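 Overnight growth on blood trypticase soy agar (35°C, air) was resuspended in 0.9% saline and counted on drug-free Mueller-Hinton agar. […] Colonies were retested by agar dilution to confirm mutants. MPC was the lowest concentration preventing resistant-mutant growth.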
# Klebsiella pneumoniae [2] = assay: Antibacterial activity against beta-lactamase-negative Klebsiella pneumoniae E359 incubated up to 7 days by agar dilution method; settings: E359, 168 h
# Escherichia coli [3] = assay: Antibacterial activity against beta-lactamase-positive ESBL-negative Escherichia coli E430 incubated up to 7 days by agar dilution method; settings: E430, 168 h
# In short: (§2)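 MIC by CLSI agar dilution, with quality-control strains in each run. Beta-lactamase status was set by 30 μg cefazolin Kirby-Bauer disk diffusion. ESBL status was set by cefotaxime and ceftazidime disks (30 μg) with and without clavulanic acid (10 μg).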
# Acinetobacter baumannii [4] = assay: Antibacterial activity against Acinetobacter baumannii A898 assessed as mutant prevention concentration after overnight incubation
# Acinetobacter baumannii [5] = assay: Antibacterial activity against Acinetobacter baumannii A908 assessed as mutant prevention concentration after overnight incubation
# Klebsiella pneumoniae [6] = assay: Antibacterial activity against beta-lactamase-negative Klebsiella pneumoniae E420 assessed as mutant prevention concentration after overnight incubation; in short: as §1
# Escherichia coli [7] = assay: Antibacterial activity against beta-lactamase-positive ESBL-positive Escherichia coli E465 assessed as mutant prevention concentration after overnight incubation; in short: as §1
# Escherichia coli [8] = assay: Antibacterial activity against beta-lactamase-positive ESBL-negative Escherichia coli E484 incubated up to 7 days by agar dilution method; settings: E484, 168 h
# Klebsiella pneumoniae [9] = assay: Antibacterial activity against beta-lactamase-negative Klebsiella pneumoniae E420 incubated up to 7 days by agar dilution method; settings: E420, 168 h; in short: as §2
# Klebsiella pneumoniae [10] = assay: Antibacterial activity against beta-lactamase-negative Klebsiella pneumoniae E417 incubated up to 7 days by agar dilution method; settings: E417, 168 h; in short: as §2
# Klebsiella pneumoniae [11] = assay: Antibacterial activity against beta-lactamase-negative Klebsiella pneumoniae E419 assessed as mutant prevention concentration after overnight incubation; in short: as §1
# Escherichia coli [12] = assay: Antibacterial activity against beta-lactamase-positive ESBL-positive Escherichia coli E460 incubated up to 7 days by agar dilution method; settings: E460, 168 h; in short: as §2
# Pseudomonas aeruginosa [13] = assay: Antibacterial activity against Pseudomonas aeruginosa P352 assessed as mutant prevention concentration after overnight incubation
# Pseudomonas aeruginosa [14] = assay: Antibacterial activity against Pseudomonas aeruginosa P358 assessed as mutant prevention concentration after overnight incubation
# Acinetobacter baumannii [15] = assay: Antibacterial activity against Acinetobacter baumannii A903 assessed as mutant prevention concentration after overnight incubation
# Klebsiella pneumoniae [16] = assay: Antibacterial activity against beta-lactamase-positive ESBL-negative Klebsiella pneumoniae E481 incubated up to 7 days by agar dilution method; settings: E481, 168 h
# Escherichia coli [17] = assay: Antibacterial activity against beta-lactamase-negative Escherichia coli E345 incubated up to 7 days by agar dilution method; settings: E345, 168 h
# Klebsiella pneumoniae [18] = assay: Antibacterial activity against beta-lactamase-negative Klebsiella pneumoniae E358 incubated up to 7 days by agar dilution method; settings: E358, 168 h
# Escherichia coli [19] = assay: Antibacterial activity against beta-lactamase-positive ESBL-positive Escherichia coli E446 incubated up to 7 days by agar dilution method; settings: E446, 168 h; in short: as §2
# Klebsiella pneumoniae [20] = assay: Antibacterial activity against beta-lactamase-positive ESBL-negative Klebsiella pneumoniae E472 assessed as mutant prevention concentration after overnight incubation; in short: as §1
# Escherichia coli [21] = assay: Antibacterial activity against beta-lactamase-positive ESBL-positive Escherichia coli E451 incubated up to 7 days by agar dilution method; settings: E451, 168 h; in short: as §2
# Klebsiella pneumoniae [22] = assay: Antibacterial activity against beta-lactamase-positive ESBL-positive Klebsiella pneumoniae E478 incubated up to 7 days by agar dilution method; settings: E478, 168 h
# Pseudomonas aeruginosa [23] = assay: Antibacterial activity against Pseudomonas aeruginosa P373 assessed as mutant prevention concentration after overnight incubation
# Escherichia coli [24] = assay: Antibacterial activity against beta-lactamase-positive ESBL-positive Escherichia coli E456 incubated up to 7 days by agar dilution method; settings: E456, 168 h; in short: as §2
# Acinetobacter baumannii [25] = assay: Antibacterial activity against Acinetobacter baumannii A929 assessed as mutant prevention concentration after overnight incubation
# Acinetobacter baumannii [26] = assay: Antibacterial activity against Acinetobacter baumannii A931 assessed as mutant prevention concentration after overnight incubation
# Pseudomonas aeruginosa [27] = assay: Antibacterial activity against Pseudomonas aeruginosa P353 assessed as mutant prevention concentration after overnight incubation
# Escherichia coli [28] = assay: Antibacterial activity against beta-lactamase-positive ESBL-negative Escherichia coli E412 incubated up to 7 days by agar dilution method; settings: E412, 168 h; in short: as §2
# Klebsiella pneumoniae [29] = assay: Antibacterial activity against beta-lactamase-positive ESBL-negative Klebsiella pneumoniae E511 assessed as mutant prevention concentration after overnight incubation; in short: as §1
# Klebsiella pneumoniae [30] = assay: Antibacterial activity against beta-lactamase-negative Klebsiella pneumoniae E419 incubated up to 7 days by agar dilution method; settings: E419, 168 h
# Escherichia coli [31] = assay: Antibacterial activity against beta-lactamase-positive ESBL-positive Escherichia coli E459 incubated up to 7 days by agar dilution method; settings: E459, 168 h; in short: as §2
# Acinetobacter baumannii [32] = assay: Antibacterial activity against Acinetobacter baumannii A849 assessed as mutant prevention concentration after overnight incubation
# Acinetobacter baumannii [33] = assay: Antibacterial activity against Acinetobacter baumannii A912 assessed as mutant prevention concentration after overnight incubation
# Escherichia coli [34] = assay: Antibacterial activity against beta-lactamase-negative Escherichia coli E408 assessed as mutant prevention concentration after overnight incubation
# Pseudomonas aeruginosa [35] = assay: Antibacterial activity against Pseudomonas aeruginosa P338 assessed as mutant prevention concentration after overnight incubation
# Pseudomonas aeruginosa [36] = assay: Antibacterial activity against Pseudomonas aeruginosa P319 assessed as mutant prevention concentration after overnight incubation
# Klebsiella pneumoniae [37] = assay: Antibacterial activity against beta-lactamase-negative Klebsiella pneumoniae E361 assessed as mutant prevention concentration after overnight incubation
# Klebsiella pneumoniae [38] = assay: Antibacterial activity against beta-lactamase-negative Klebsiella pneumoniae E360 assessed as mutant prevention concentration after overnight incubation
# Klebsiella pneumoniae [39] = assay: Antibacterial activity against beta-lactamase-negative Klebsiella pneumoniae E417 assessed as mutant prevention concentration after overnight incubation
# Klebsiella pneumoniae [40] = assay: Antibacterial activity against beta-lactamase-positive ESBL-negative Klebsiella pneumoniae E507 incubated up to 7 days by agar dilution method; settings: E507, 168 h
# In short: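 MPC determination: overnight cultures on blood trypticase soy agar at 35°C in air were resuspended in 0.9% saline, and CFU were counted on drug-free Mueller-Hinton agar. […] Growth was retested by agar dilution to confirm mutants. MPC was the lowest concentration preventing resistant-mutant growth.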
# Klebsiella pneumoniae [41] = assay: Antibacterial activity against beta-lactamase-positive ESBL-negative Klebsiella pneumoniae E481 assessed as mutant prevention concentration after overnight incubation; in short: as §1
# Klebsiella pneumoniae [42] = assay: Antibacterial activity against beta-lactamase-positive ESBL-negative Klebsiella pneumoniae E480 incubated up to 7 days by agar dilution method; settings: E480, 168 h
# Pseudomonas aeruginosa [43] = assay: Antibacterial activity against Pseudomonas aeruginosa P327 assessed as mutant prevention concentration after overnight incubation
# Klebsiella pneumoniae [44] = assay: Antibacterial activity against beta-lactamase-negative Klebsiella pneumoniae E362 assessed as mutant prevention concentration after overnight incubation
smiles,measurement,setting,value
C[C@@H](O)[C@H]1C(=O)N2C(C(=O)O)=C(S[C@@H]3CN[C@H](CNS(N)(=O)=O)C3)[C@H](C)[C@H]12 [DORIPENEM],MPC,Escherichia coli [1],0.125 µg/mL
same,MIC,Klebsiella pneumoniae [2],0.06 µg/mL
same,MIC,Escherichia coli [3],0.03 µg/mL
same,MPC,Acinetobacter baumannii [4],4 µg/mL
same,MPC,Acinetobacter baumannii [5],1 µg/mL
same,MPC,Klebsiella pneumoniae [6],0.06 µg/mL
same,MPC,Escherichia coli [7],0.5 µg/mL
same,MIC,Escherichia coli [8],2 µg/mL
same,MIC,Klebsiella pneumoniae [9],0.06 µg/mL
same,MIC,Klebsiella pneumoniae [10],0.06 µg/mL
same,MPC,Klebsiella pneumoniae [11],0.25 µg/mL
same,MIC,Escherichia coli [12],0.03 µg/mL
same,MPC,Pseudomonas aeruginosa [13],2 µg/mL
same,MPC,Pseudomonas aeruginosa [14],64 µg/mL
same,MPC,Acinetobacter baumannii [15],4 µg/mL
same,MIC,Klebsiella pneumoniae [16],2 µg/mL
same,MIC,Escherichia coli [17],0.03 µg/mL
same,MIC,Klebsiella pneumoniae [18],0.06 µg/mL
same,MIC,Escherichia coli [19],0.06 µg/mL
same,MPC,Klebsiella pneumoniae [20],64 µg/mL
same,MIC,Escherichia coli [21],0.03 µg/mL
same,MIC,Klebsiella pneumoniae [22],2 µg/mL
same,MPC,Pseudomonas aeruginosa [23],>4 µg/mL
same,MIC,Escherichia coli [24],0.03 µg/mL
same,MPC,Acinetobacter baumannii [25],4 µg/mL
same,MPC,Acinetobacter baumannii [26],2 µg/mL
same,MPC,Pseudomonas aeruginosa [27],2 µg/mL
same,MIC,Escherichia coli [28],0.03 µg/mL
same,MPC,Klebsiella pneumoniae [29],>64 µg/mL
same,MIC,Klebsiella pneumoniae [30],0.125 µg/mL
same,MIC,Escherichia coli [31],0.03 µg/mL
same,MPC,Acinetobacter baumannii [32],16 µg/mL
same,MPC,Acinetobacter baumannii [33],8 µg/mL
same,MPC,Escherichia coli [34],0.06 µg/mL
same,MPC,Pseudomonas aeruginosa [35],4 µg/mL
same,MPC,Pseudomonas aeruginosa [36],8 µg/mL
same,MPC,Klebsiella pneumoniae [37],0.125 µg/mL
same,MPC,Klebsiella pneumoniae [38],0.125 µg/mL
same,MPC,Klebsiella pneumoniae [39],0.125 µg/mL
same,MIC,Klebsiella pneumoniae [40],2 µg/mL
same,MPC,Klebsiella pneumoniae [41],8 µg/mL
same,MIC,Klebsiella pneumoniae [42],2 µg/mL
same,MPC,Pseudomonas aeruginosa [43],4 µg/mL
same,MPC,Klebsiella pneumoniae [44],0.125 µg/mL
